# In ChEMBL document CHEMBL5154824, “Design and synthesis of multifunctional microtubule targeting agents endowed with dual pro-apoptotic and anti-autophagic efficacy” (Eur J Med Chem, 2022):
# Activity calls are given as the source filed them. The calls are words filed in the database; no cut-off is given here.
# Legend:
# HeLa [1] = test: Inhibition of autophagosome degradationin human HeLa cells at 1 uM incubated for 3 hrs with HBSS medium by immunofluorescence based laser scanning confocal microscopic analysis; format: functional, cell-based
# Outline: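 HeLa cells were treated in HBSS at 1 or 10 μM, with BafA1 300 nM as reference, for 3 h. After fixation in ice-cold methanol, LC3 and LAMP1 were immunostained. Laser scanning confocal microscopy assessed autophagosome number and LC3/LAMP1 colocalisation.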
# HeLa [2] = test: Induction of autophagy in human HeLa cells assessed as increase in number of autophagosomes formation at 1 uM measured after 3 hrs by immunofluorescence based laser scanning confocal microscopic analysis; format: functional, cell-based
# Outline: (§1)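 HeLa cells in growth medium were treated at 1 or 10 μM, with BafA1 300 nM as reference, for 3 h. Cells were fixed in ice-cold methanol, immunostained for LC3 (autophagosomes) and LAMP1, and imaged by laser scanning confocal microscopy.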
# HeLa [3] = test: Induction of morphological changes in human HeLa cells assessed as cell rounding at 10 uM incubated for 3 hrs by phalloidin staining based laser scanning confocal microscopic analysis; format: functional
# Outline: (§2)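 HeLa cells in growth medium were treated at 1 or 10 μM, with BafA1 300 nM as reference, for 3 h. Cells were fixed in 4% PFA, stained with anti-GM130 for the Golgi and AF647-phalloidin for actin, and imaged by laser scanning confocal microscopy.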
# HeLa [4] = test: Induction of morphological changes in human HeLa cells assessed as effect on actin cytoskeleton at 10 uM incubated for 3 hrs by phalloidin staining based laser scanning confocal microscopic analysis; format: functional, cell-based; outline: as §2
# HeLa [5] = test: Induction of morphological changes in human HeLa cells assessed as golgi complex fragmentation at 1 uM incubated for 3 hrs by phalloidin staining based laser scanning confocal microscopic analysis; format: functional, cell-based; outline: as §2
# A2780 [6] = test: Cytotoxicity against human A2780AD cells assessed as inhibition of cell growth measured after 48 hrs by MTT assay; format: functional, cell-based; conditions: A2780, 48 h
# Outline: (§3)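 MTT assay. Cells were exposed for 48 h to increasing concentrations of compound. Ovarian A2780 was paired with its P-gp-overexpressing A2780AD counterpart, and HeLa with HeLa β3, which overexpresses the tubulin β3 isotype. IC50 is the mean ± SD of three independent experiments.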
# [7] = Ratio of IC50 for cytotoxicity against human HeLa cells overexpressing tubulin beta3 assessed as inhibition of cell growth measured after 48 hrs to IC50 for cytotoxicity against human HeLa cells assessed as inhibition of cell growth measured after 48 hrs; format: functional
# Outline: (§4)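 MTT assay: cells exposed to increasing compound concentrations for 48 h. Lines were A2780 and its P-gp-overexpressing A2780AD counterpart, and HeLa and HeLa β3 (tubulin β3-overexpressing). IC50 is the mean ± SD of three independent experiments. R/S is the IC50 in the resistant line divided by that in the parental line.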
# A2780 [8] = test: Cytotoxicity against human A2780 cells assessed as inhibition of cell growth measured after 48 hrs by MTT assay; format: functional, cell-based; conditions: A2780, 48 h; outline: as §3
# [9] = Cytotoxicity against human MFD-1 cells assessed as inhibition of cell growth measured after 72 hrs by MTT assay; format: functional, cell-based; conditions: MFD-1, 72 h
# Outline: (§5)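 Oesophageal adenocarcinoma lines were exposed to at least 8 increasing concentrations for 72 h. Viability was measured by MTT. IC50 is the mean ± SD of at least three independent experiments.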
# Tubulin (Homo sapiens) [10] = biological target: T1, Tubulin (Homo sapiens) (UniProt P68371+Q9H4B7+P0DPH7+P68366+Q13509+Q71U36+P04350+Q3ZCM7+P07437+P68363+Q9BQE3+Q6PEY2+Q13885+Q9BVA1+Q9BUF5); test: Inhibition of tubulin (unknown origin) assembly measured at 5 uM by fluorescence assay; format: protein-complex assay
# HeLa [11] = test: Cytotoxicity against human HeLa cells assessed as inhibition of cell growth measured after 48 hrs by MTT assay; format: functional, cell-based; outline: as §3
# [12] = Ratio of IC50 for cytotoxicity against human […] assessed as inhibition of cell growth measured after 48 hrs to IC50 for cytotoxicity against human A2780 cells assessed as inhibition of cell growth measured after 48 hrs; format: functional; outline: as §4
# Tubulin (Homo sapiens) [13] = biological target: T1, Tubulin (Homo sapiens); test: Binding affinity to tubulin (unknown origin) assessed as fluorescence peak around 460 nm by UV/vis absorption spectroscopy; format: protein-complex assay
# HeLa [14] = test: Induction of autophagy in human HeLa cells assessed as increase in number of autophagosomes formation at 10 uM measured after 3 hrs by immunofluorescence based laser scanning confocal microscopic analysis; format: functional, cell-based; outline: as §1
# [15] = Cytotoxicity against human SKGT4 cells assessed as inhibition of cell growth measured after 72 hrs by MTT assay; format: functional, cell-based; conditions: SKGT4, 72 h; outline: as §5
SMILES,Activity (HeLa [1]),Activity (HeLa [2]),Activity (HeLa [3]),Activity (HeLa [4]),Activity (HeLa [5]),IC50 (A2780 [6]) [nM],Ratio IC50 [7],IC50 (A2780 [8]) [nM],IC50 [9] [nM],inhibition (Tubulin (Homo sapiens) [10]) [%],IC50 (HeLa [11]) [nM],Ratio IC50 [12],Activity (Tubulin (Homo sapiens) [13]),Activity (HeLa [14]),IC50 [15] [nM]
O=C(OC1=C(c2cccc3ncccc23)Oc2cc3ccccc3cc2-n2cccc21)C1CCNCC1,Active,Active,Active,Active,Active,–,–,–,–,–,–,–,–,–,–
CN1CCN(C(=O)OC2=C(c3cccc4ncccc34)Oc3cc4ccccc4cc3-n3cccc32)CC1,–,–,–,–,–,399,0.71,600,1210,100,469,0.67,Active,Active,550
